Screening results: PubChem, several laboratories
PLK1 PBD inh: inhibitors of human Plk1 polo box domain binding. P53350. Plk1 PBD phosphopeptide binding, fluorescence polarization. inhibition, %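 (tested at about 20 µM)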. hit rate 0.13% among 97,000. AID 693; in the data active = inhibition above about 34%, passing the limit was not always enough
PostGolgi yeast: growth inhibition of a yeast mutant, post-Golgi transport screen. inhibition, % at 10 µM. hit rate 0.9% among 98,000. post-Golgi transport phenotypic cell assay;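 note: yeast cells grown in 1536-well plates; yeast grown about 18 h at 30C before absorbance read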
PostGolgi ctrl: growth of the yeast control strain, post-Golgi counter-screen | efflux-deficient yeast background strain, growth absorbance A615, 16 h | inhibition, % at 10 µM | hit rate 5% among 98,000
PLK1 inh: PLK1 (human) kinase inhibition | inhibition, % at 10 µM | hit rate 0.53% among 97,000 | recombinant PLK1 kinase, TR-FRET peptide phosphorylation;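 active = inhibition of 50% or more in the single-concentration screen; inactive = inhibition below 50%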;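 note: 0% = DMSO max control and 100% = H-89 dihydrochloride min control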
Rev-RRE block: disrupts HIV-1 Rev binding to RRE RNA. inhibition, % at 8 µM. Rev peptide-RRE RNA binding, FRET. hit rate 0.79% among 97,000. AID 704. P05866;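 active = inhibition above the screen-wide mean plus 3 SD, cut at about 35% in these data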;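 note: 0% = median DMSO wells and 100% = median Neomycin B control wells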
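Test system: labelled RRE RNA duplex and labelled Rev peptide. Times: 5 min compound–RNA preincubation, then 15 min with peptide, 25 °C. Doses: single-dose 8 µM. Measured by: FRET, excitation 480 nm, emission 540 nm donor and 671 nm acceptor. Measure: % inhibition of FRET ratio versus controls.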
EphB4 ephrin blk: EphB4-ephrin-B2 interaction antagonism | P54760 | EphB4 LBD / TNYL-RAW-Alexa532 peptide, fluorescence polarization | inhibition, % at 7 µM | hit rate 0.15% among 97,000 | AID 720;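 active = inhibition above the screen-wide mean inhibition plus 3 SD, cut at about 15% in these data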;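 note: 0% = DMSO wells and 100% = excess unlabeled TNYL-RAW peptide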
Target sequence (P54760 whole entry, looked up, the tested form may be a part): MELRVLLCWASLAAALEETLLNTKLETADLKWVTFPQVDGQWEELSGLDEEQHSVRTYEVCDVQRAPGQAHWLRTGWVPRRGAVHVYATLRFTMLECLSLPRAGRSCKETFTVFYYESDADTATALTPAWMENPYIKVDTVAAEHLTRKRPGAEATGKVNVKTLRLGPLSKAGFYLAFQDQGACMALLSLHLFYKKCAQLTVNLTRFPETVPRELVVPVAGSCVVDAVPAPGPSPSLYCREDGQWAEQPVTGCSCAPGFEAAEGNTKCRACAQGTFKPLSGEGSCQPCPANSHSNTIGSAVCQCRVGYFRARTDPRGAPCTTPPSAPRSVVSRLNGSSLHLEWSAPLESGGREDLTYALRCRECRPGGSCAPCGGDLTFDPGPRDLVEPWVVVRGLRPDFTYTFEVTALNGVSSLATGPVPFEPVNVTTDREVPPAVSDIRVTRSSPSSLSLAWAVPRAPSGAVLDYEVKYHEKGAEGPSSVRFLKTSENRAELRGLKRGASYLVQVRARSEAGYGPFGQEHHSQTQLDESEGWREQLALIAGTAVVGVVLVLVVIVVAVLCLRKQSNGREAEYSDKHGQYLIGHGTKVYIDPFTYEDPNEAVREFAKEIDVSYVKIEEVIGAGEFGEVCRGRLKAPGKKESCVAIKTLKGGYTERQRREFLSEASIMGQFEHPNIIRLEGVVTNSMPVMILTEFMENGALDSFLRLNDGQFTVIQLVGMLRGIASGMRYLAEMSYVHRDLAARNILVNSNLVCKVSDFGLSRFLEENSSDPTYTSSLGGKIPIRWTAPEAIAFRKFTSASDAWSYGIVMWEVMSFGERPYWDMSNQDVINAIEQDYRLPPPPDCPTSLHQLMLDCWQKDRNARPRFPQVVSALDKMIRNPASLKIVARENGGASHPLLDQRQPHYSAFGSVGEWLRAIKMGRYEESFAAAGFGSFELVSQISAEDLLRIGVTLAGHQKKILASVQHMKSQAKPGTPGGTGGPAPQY
* = called active by the depositor; x = not tested or not shown; [ ] = dose if it differs, or a comment. In the library only some 6.4% were active in any assay of this set; here they are far more common. Cut-off read from the data, not from the text of the source, unless noted: active = inhibition above about 30%; inactive = the rest.

SMILES	PLK1 PBD inh	PostGolgi yeast	PostGolgi ctrl	PLK1 inh	Rev-RRE block	EphB4 ephrin blk
CCCN1C=CC(=C/C=C(\C#N)C(=O)OCC)C=C1	-206	-4	7	-32	136*[fluorescence artefact?]	5
c1ccc(-c2nnc(-c3ccccn3)nc2NC2CCCCC2)cc1	-5	40*	87*	-2	2	5
CCOC(=O)c1c(C2COc3ccccc3O2)csc1NC(=O)c1ccco1 (centres undefined)	-23	-4	0	-13	10	6
Clc1ccc(Cn2cc(/C=N/n3cnnc3)c3ccccc32)cc1	x	-4	42*	x	x	x
C1CN(CC23CC4CC(CC(C4)C2)C3)CCO1	1	x	x	-9	5	9
O=C(Nc1ncc(Br)s1)C(Cc1ccccc1)n1cccc1 (centres undefined)	12	87*	89*	-8	2	-6
COc1cc2nc(SCc3ccc(C(F)(F)F)cc3)n(Cc3cccs3)c(=N)c2cc1OC	-9	2	0	-19	19	6
O=C(Nc1ccccc1Cl)c1ccccc1Oc1ccc(C(F)(F)F)cc1[N+](=O)[O-]	39	-1	54*	12	17	-8
CCC(NC(=O)OC(C)(C)C)C(=O)Oc1ccc2c3c(c(=O)oc2c1)CCC3 (centres undefined)	-4	7	14	9	7	5
Cc1nnc(SCC(=O)Nc2ccc(N3CCOCC3)cc2)o1	2	-2	13	-11	5	-6
CCN(CC)C(=O)CN(C)S(=O)(=O)c1cccc2nsnc12	21	-8	3	5	1	-2
Cc1ccc(SCCNS(=O)(=O)c2ccc(F)cc2)cc1	-17	-4	48*	-5	19	-13
CC(=O)NC(CC(=O)Nc1cccc(S(=O)(=O)N2CCCCC2)c1)c1ccccc1 (centres undefined)	14	-9	2	-2	1	-3
CC(=O)c1ccc(N2CCC(c3cc(-c4ccc(Cl)cc4)n[nH]3)CC2)c([N+](=O)[O-])c1	-35	41*	43*	-7	9	5
O=C(c1nc(-c2ccccc2)n(-c2ccccc2)n1)N1CCN(S(=O)(=O)c2ccccc2)CC1	x	14	8	x	x	x
CCN(CC)c1ccc(C=Nc2ccc(C)cc2)c(O)c1	0	x	x	-14	6	-10
COC(=O)c1cn(NC(=O)c2ccc3c(c2)OCO3)c(=O)c2ccccc12	x	11	22	x	x	x
c1ccc(-c2oc3ncnc(NCCCN4CCOCC4)c3c2-c2ccccc2)cc1	-36	15	67*	-3	1	-4
CCOCC(=O)Nc1cc(-c2cn3cccnc3n2)ccc1C	16	-21	36*	-5	7	-4
COc1cccc(-c2nc(NCC3CCCO3)c3ccccc3n2)c1O (centres undefined)	16	7	43*	-5	0	-9
Cn1c(-c2cc3c(C(F)(F)F)nn(C)c3s2)n[nH]c1=S	-6	15	15	-7	-1	2
CCN(CC(=O)Nc1ccccc1Br)Cc1nc2ccccc2c(=O)[nH]1	-18	1	4	1	0	9
COC(=O)c1nnn(-c2nonc2N)c1CSc1nc2ccccc2s1	28	5	60*	-9	9	3
CCCc1cc(=O)[nH]c(SCC(=O)NC(=O)c2ccccc2)n1	-2	10	32*	-3	0	3
Cc1cccc(-n2c(N)c(C(=O)NCCN3CCOCC3)c3nc4ccccc4nc32)c1	x	30*	-2	x	x	x
SMILES	PLK1 PBD inh	PostGolgi yeast	PostGolgi ctrl	PLK1 inh	Rev-RRE block	EphB4 ephrin blk
COc1cccc(OC)c1Oc1ccc(C(F)(F)F)cn1	-16	0	4	0	9	0
C=C(C)CN1C(=O)C(O)(CC(=O)c2ccc3c(c2)OCCO3)c2ccccc21 (centres undefined)	5	-10	41*	-6	6	1
COc1ccc(Cn2c(SCc3cc(C)ccc3C)nc3cc(OC)c(OC)cc3c2=N)cc1	-22	76*	63*	-10	15	-6
Cc1cc(NCCN2CCOCC2)n2nc(C)c(-c3ccc(Cl)cc3)c2n1	1	47*	34*	-19	3	3
Cc1nn(Cc2ccccc2)c(N)c1C#N	-20	-5	-8	-11	7	5
O=C(CCC1N=C2c3ccccc3N=C(SCc3ccc(Cl)cc3)N2C1=O)NCc1ccco1 (centres undefined)	-7	2	3	0	2	-3
Cc1cccc2cc(CN(Cc3ccc(F)cc3)C(=O)C(F)(F)F)c3nnnn3c12	-1	x	x	-10	10	6
Oc1ccccc1-c1nc(NCC2CCCO2)c2ccccc2n1 (centres undefined)	-14	-3	56*	-2	13	1
Cc1cccc2sc(NC(=O)CN(C)S(=O)(=O)c3ccc(Br)s3)nc12	9	4	70*	-3	17	8
COc1ccc(N(C(=O)COc2ccccc2)C2C=CS(=O)(=O)C2)cc1 (centres undefined)	-13	-1	14	-10	0	-1
Cc1[nH]nc2c1C(c1ccsc1C)C(C#N)=C(N)O2 (centres undefined)	10	24	7	61*	6	5
CO/N=C/NC(=O)NOCc1ncc(C(F)(F)F)cc1Cl	-9	-26	-1	-12	9	-5
CCCc1nc(SCC(=O)N2CCN(c3ccccc3)CC2)c2c(=O)n(C)c(=O)n(C)c2n1	0	-4	4	-18	6	5
Cc1ccc(S(=O)(=O)NCCn2c(C)cc3ccccc32)cc1	2	9	5	-4	15	0
N#Cc1nc(COc2ccccc2)oc1NCCN1CCOCC1	-7	1	11	-14	4	0
COc1ccccc1CNC(=O)c1ccc(NS(=O)(=O)c2c(C)noc2C)cc1	8	9	-9	-2	1	2
Cc1cc(C)c2[nH]c(=O)c(CN(Cc3nnnn3C3CCCC3)C3CCCCC3)cc2c1	-11	6	1	2	5	-3
CC(C)C(OC(=O)c1cc2occc2n1C)C(=O)NCc1ccc2c(c1)OCO2 (centres undefined)	x	1	48*	x	x	x
COc1ccc(Nc2nc(N)nc(CSc3n[nH]c(-c4ccccc4)n3)n2)cc1	-21	-2	30*	8	7	-2
O=C1N=C(N2CCN(c3cccc4ccccc34)CC2)S/C1=C/c1cccs1	22	-5	37*	-5	6	8
CCOC(=O)c1cnc(SCc2cccc(C)c2)nc1N	3	0	20	-6	12	6
N#Cc1c(N)nc2c(c1-c1cccc(O)c1)CCCCCC2	29	-7	21	-3	7	5
CCOC(=O)c1[nH]c2ccc(F)cc2c1NC(=O)c1cc(OC)c(OC)c(OC)c1	7	-10	30*	-11	0	-4
